Columns and labels:
[1] = target: T1, Thrombopoietin receptor (Homo sapiens) (UniProt P40238); test: Agonist activity at human TPOR expressed in mouse BaF3 cells at 150 nM
T1 sequence (whole entry): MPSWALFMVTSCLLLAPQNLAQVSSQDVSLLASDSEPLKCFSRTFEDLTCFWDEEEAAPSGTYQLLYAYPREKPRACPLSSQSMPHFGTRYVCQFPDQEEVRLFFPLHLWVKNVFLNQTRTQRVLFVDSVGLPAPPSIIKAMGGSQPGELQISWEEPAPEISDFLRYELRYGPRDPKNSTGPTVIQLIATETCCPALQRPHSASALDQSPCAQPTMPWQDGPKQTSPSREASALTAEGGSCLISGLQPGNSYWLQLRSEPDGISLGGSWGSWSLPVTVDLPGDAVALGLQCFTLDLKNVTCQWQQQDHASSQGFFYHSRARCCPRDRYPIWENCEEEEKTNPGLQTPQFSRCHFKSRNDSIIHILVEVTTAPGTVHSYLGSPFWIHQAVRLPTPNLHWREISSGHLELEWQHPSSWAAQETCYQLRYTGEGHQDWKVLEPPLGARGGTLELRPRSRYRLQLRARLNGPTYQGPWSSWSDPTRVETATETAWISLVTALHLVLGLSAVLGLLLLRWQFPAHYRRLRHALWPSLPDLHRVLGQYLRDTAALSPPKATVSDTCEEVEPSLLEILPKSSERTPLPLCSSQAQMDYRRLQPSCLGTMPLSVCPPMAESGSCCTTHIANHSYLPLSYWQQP

[2] = target: T1, Thrombopoietin receptor (Homo sapiens); test: Agonist activity at human TPOR expressed in mouse BaF3 cells at 300 nM
[3] = target: T2, Thrombopoietin receptor (Homo sapiens, UniProt P40238); test: Agonist activity at human TPOR expressed
T2 sequence (P40238 whole entry): T1 sequence (whole entry)

[4] = Apparent total plasma clearance in rat at 5 mg/kg, po; type: ADME, organism-based; parameters: dose 5 mg/kg, route oral; details: read-out: CLt/F (converted)
Outline: (§1)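 Test substances given as ethanolamine salts, orally at 5 mg/kg to rats. Plasma concentration–time profiles were used to derive apparent total plasma clearance (CLz/F), half-life, AUC0–t and peak plasma concentration (Cmax). Values are reported as mean ± spread.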

[5] = Cmax in rat at 5 mg/kg, po; type: ADME, organism-based; parameters: dose 5 mg/kg, route oral; details: in vivo
Outline: as §1

[6] = AUC (0 to t) in rat at 5 mg/kg, po; type: ADME, organism-based; parameters: dose 5 mg/kg, route oral; details: plasma
Outline: as §1

[7] = Half life in rat at 5 mg/kg, po; type: ADME, organism-based; parameters: dose 5 mg/kg, route oral; details: in vivo
Outline: as §1

SMILES	% activity vs 10 ng/ml TPO [1] [%]	% activity vs 10 ng/ml TPO [2] [%]	EC50 [3] [nM]	further results
C/C(NNC(=S)N1CCc2cc(C(=O)O)ccc21)=C1/C(=O)N(c2ccc(C)cc2)c2ccc(F)cc21	78.1	122	–	–
CC1=NN(c2ccc3c(c2)CCC3)C(=O)/C1=C(/C)NNC(=S)N1CCc2cc(C(=O)O)ccc21	–	–	3	–
CC1=NN(c2ccc3c(c2)CCC3)C(=O)/C1=C(/C)NNC(=S)N1CCCc2cc(C(=O)O)ccc21	–	–	35	–
CC1=NN(c2ccc(C)c(C)c2)C(=O)/C1=C(/C)NNC(=S)N1CCCc2cc(C(=O)O)ccc21	–	–	64	–
CNC(=O)c1ccc2c(c1)CCN2C(=S)NN/C(C)=C1\C(=O)N(c2ccc(C)c(C)c2)N=C1C	–	–	22	–
C/C(NNC(=S)N1CCCc2cc(C(=O)O)ccc21)=C1/C(=O)N(c2ccc(C)cc2)c2ccccc21	47.3	101	–	–
C/C(NNC(=S)N1CCCc2cc(C(=O)O)ccc21)=C1/C(=O)N(c2ccc(C)c(C)c2)c2ccccc21	30.9	33.4	–	–
CC1=NN(c2ccc(C)c(C)c2)C(=O)/C1=C(/C)NNC(=S)N1CCc2cc(C(=O)O)ccc21	–	–	6	–
C/C(NNC(=S)N1CCc2cc(C(=O)O)ccc21)=C1/C(=O)N(c2ccc3c(c2)CCC3)c2ccc(F)cc21	3.2	10.6	–	–
C/C(NNC(=S)N1CCc2cc(C(=O)O)ccc21)=C1/C(=O)N(c2ccc(C)c(C)c2)c2ccccc21	72.4	138	–	–
CC1=NN(c2ccc(C)c(C)c2)C(=O)/C1=C(/C)NNC(=S)N1CCc2cc(C(=O)N3CCOCC3)ccc21	–	–	31	–
C/C(NNC(=S)N1CCc2cc(C(=O)O)ccc21)=C1/C(=O)N(c2ccc3c(c2)CCC3)c2ccccc21	14.3	75.8	–	–
CC1=NN(c2ccc3c(c2)CCC3)C(=O)/C1=C(/C)NNC(=O)N1CCc2cc(C(=O)O)ccc21	–	–	46	CL/F [4]: 20.5 mL/min/kg; Cmax [5]: 3550 ng/mL; AUC(0-t) [6]: 4460 ng·h/mL; half-life [7]: 1.48 h
CCNC(=O)c1ccc2c(c1)CCN2C(=S)NN/C(C)=C1\C(=O)N(c2ccc(C)c(C)c2)N=C1C	–	–	26	–
C/C(NNC(=S)N1CCc2cc(C(=O)O)ccc21)=C1/C(=O)N(c2ccc(C)cc2)c2ccccc21	47.8	107	–	–
CC1=NN(c2ccc(C)c(C)c2)C(=O)/C1=C(/C)NNC(=O)N1CCc2cc(C(=O)O)ccc21	–	–	42	CL/F [4]: 113 mL/min/kg; Cmax [5]: 859 ng/mL; AUC(0-t) [6]: 923 ng·h/mL; half-life [7]: 1.86 h
